# Experimental data taken from ChEMBL document CHEMBL4414601 (J Med Chem, 2019).
# Active and inactive are the calls of the source. No cut-off for these calls is given here.
# Key:
# [1] = molecular target: T1, Calcium-dependent protein kinase 1 (Plasmodium falciparum, UniProt P62344); assay: Binding affinity to CDPK1 in Plasmodium falciparum 3D7 blood stage extract incubated for 1 hr by kinobeads based pull down assay; settings: read-out: Kd(app)
# In short: (§1)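 Chemoproteomic competition used kinobeads or Sepharose beads derivatized with ligand at 1 mM. Free compound was tested at six concentrations between 0.08 and 20 μM, in two independent experiments. Proteins were SP3-digested, TMT 10-plex labelled and measured by LC-MS/MS. IC50s came from competition curves, and apparent Kd was corrected for protein depletion by the beads.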
# [2] = tested on: Plasmodium falciparum; assay: Antiplasmodial activity against Plasmodium falciparum 3D7A erythrocytic stage assessed as reduction in [3H]hypoxanthine incorporation preincubated for 24 hrs followed by [3H]hypoxanthine addition and measured after 24 hrs by microbeta scintillation counting method; assay type: functional, organism-based
# In short: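 Nine threefold serial dilutions from 5 μM top concentration. Incubated 24 h at 37 °C under 5% CO2/5% O2/90% N2, then 0.2 μCi [3H]-hypoxanthine per well for another 24 h. Cells harvested on glass fibre filters and counted. Data normalized to compound-free parasitized RBCs; IC50 fitted.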
# [3] = Binding affinity to GSK3 in Plasmodium falciparum 3D7 blood stage extract incubated for 1 hr by kinobeads based pull down assay; settings: read-out: Kd(app)
# In short: (§2)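 The free compound competed over six concentrations from 0.08 to 20 μM. Proteins were digested by a modified SP3 protocol, labelled with TMT 10-plex and quantified by LC-MS/MS. Apparent Kd was derived from IC50 corrected for bead depletion. Two independent experiments were run.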
# [4] = molecular target: T1, Calcium-dependent protein kinase 1; assay: Binding affinity to CDPK1 in Plasmodium falciparum 3D7 blood stage extract incubated for 1 hr in presence of ATP-competitive kinase inhibitor by kinobeads based pull down assay; settings: read-out: Kd(app); in short: as §1
# [5] = Aqueous solubility of compound; settings: buffer
# [6] = molecular target: T2, Calcium-dependent protein kinase 4 (Plasmodium falciparum (isolate 3D7), UniProt Q8IBS5); assay: Binding affinity to CDPK4 in Plasmodium falciparum 3D7 blood stage extract incubated for 1 hr by kinobeads based pull down assay; settings: read-out: Kd(app); in short: as §1
# T2 sequence (Q8IBS5 whole entry): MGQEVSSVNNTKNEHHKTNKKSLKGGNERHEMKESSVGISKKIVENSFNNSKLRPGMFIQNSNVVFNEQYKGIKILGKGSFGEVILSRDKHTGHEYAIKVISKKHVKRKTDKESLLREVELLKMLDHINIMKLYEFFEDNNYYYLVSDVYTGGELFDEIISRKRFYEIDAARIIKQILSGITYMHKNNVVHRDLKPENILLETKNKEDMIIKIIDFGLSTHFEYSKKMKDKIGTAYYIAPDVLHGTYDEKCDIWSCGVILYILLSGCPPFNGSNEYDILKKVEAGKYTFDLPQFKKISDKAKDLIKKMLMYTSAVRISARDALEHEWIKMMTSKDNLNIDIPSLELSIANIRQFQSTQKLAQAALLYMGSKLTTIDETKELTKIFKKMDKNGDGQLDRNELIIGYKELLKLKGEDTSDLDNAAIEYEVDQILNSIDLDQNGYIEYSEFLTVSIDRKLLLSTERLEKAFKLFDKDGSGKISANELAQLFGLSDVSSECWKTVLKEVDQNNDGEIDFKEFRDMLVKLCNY
# [7] = Binding affinity to SRPK2 in Plasmodium falciparum 3D7 blood stage extract incubated for 1 hr in presence of ATP-competitive kinase inhibitor by kinobeads based pull down assay; settings: read-out: Kd(app); in short: as §2
# [8] = molecular target: T2, Calcium-dependent protein kinase 4; assay: Binding affinity to CDPK4 in Plasmodium falciparum 3D7 blood stage extract incubated for 1 hr in presence of ATP-competitive kinase inhibitor by kinobeads based pull down assay; settings: read-out: Kd(app); in short: as §1
# [9] = tested on: L929; assay: Cytotoxicity against mouse L929 cells assessed as reduction in viability by dual luciferase reporter gene assay; assay type: ADME, cell-based
# [10] = Lipophilicity, LogD of compound by reverse phase HPLC analysis
# [11] = Permeability of compound by PAMPA
# [12] = tested on: Plasmodium falciparum 3D7
# [13] = Binding affinity to GSK3 in Plasmodium falciparum 3D7 blood stage extract incubated for 1 hr in presence of ATP-competitive kinase inhibitor by kinobeads based pull down assay; settings: read-out: Kd(app); in short: as §2
# [14] = molecular target: T3, Casein kinase I (Plasmodium falciparum (isolate 3D7), UniProt Q8IHZ9); assay: Binding affinity to CK1 in Plasmodium falciparum 3D7 blood stage extract incubated for 1 hr by kinobeads based pull down assay; settings: read-out: Kd(app)
# T3 sequence (Q8IHZ9 whole entry): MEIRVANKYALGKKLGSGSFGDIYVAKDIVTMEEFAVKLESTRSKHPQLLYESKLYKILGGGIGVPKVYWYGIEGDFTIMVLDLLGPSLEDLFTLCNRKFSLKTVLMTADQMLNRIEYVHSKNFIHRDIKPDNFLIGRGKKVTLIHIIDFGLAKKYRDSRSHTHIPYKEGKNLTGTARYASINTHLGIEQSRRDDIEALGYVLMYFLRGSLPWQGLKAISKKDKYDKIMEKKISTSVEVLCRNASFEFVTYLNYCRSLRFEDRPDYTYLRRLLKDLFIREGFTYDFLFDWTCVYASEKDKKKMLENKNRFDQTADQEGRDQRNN
# In short: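 Chemoproteomic competition binding: Sepharose beads derivatized at 1 mM with the immobilized ligand (kinobeads prepared likewise). Free compound competed at six concentrations, 0.08–20 μM. Proteins were SP3-digested, TMT 10-plex labelled and quantified by LC-MS/MS on an Orbitrap. IC50 from the competition curve; apparent Kd corrected for protein depletion by the beads. Two independent experiments.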
# T1 sequence (P62344 whole entry): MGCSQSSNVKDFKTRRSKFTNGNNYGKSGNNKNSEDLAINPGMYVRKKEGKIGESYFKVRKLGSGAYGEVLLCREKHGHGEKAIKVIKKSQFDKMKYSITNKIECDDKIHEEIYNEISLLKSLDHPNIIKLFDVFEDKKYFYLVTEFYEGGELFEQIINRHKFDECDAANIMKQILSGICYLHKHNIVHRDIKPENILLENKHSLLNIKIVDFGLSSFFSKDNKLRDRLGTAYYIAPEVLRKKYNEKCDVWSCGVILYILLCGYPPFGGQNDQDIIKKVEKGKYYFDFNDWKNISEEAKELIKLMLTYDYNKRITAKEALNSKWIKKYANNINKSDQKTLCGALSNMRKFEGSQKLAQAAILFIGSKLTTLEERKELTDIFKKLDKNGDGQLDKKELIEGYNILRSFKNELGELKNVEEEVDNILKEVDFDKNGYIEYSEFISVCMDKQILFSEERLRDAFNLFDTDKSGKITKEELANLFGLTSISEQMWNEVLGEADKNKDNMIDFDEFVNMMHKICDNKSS
structure (smiles),measurement,setting,value
Fc1ccc(-c2nc(C3CCNCC3)sc2-c2ccnc(NCCN3CCSCC3)n2)cc1,Kd,[1],2100 nM
same,EC50,[2],4030 nM
same,Kd,[3],5300 nM
same,Kd,[4],2100 nM
same,solubility,[5],491 µM
same,Kd,[6],60 nM
same,Kd,[7],> 20000 nM
same,Kd,[8],60 nM
same,EC50,[9],15100 nM
same,chromatographic logD,[10],2.84
same,Papp,[11],31 ×10⁻⁶ cm/s
same,Kd(app),[12],inactive
same,Kd,[13],5300 nM
same,Kd,[14],1500 nM
